Assay outcomes deposited in PubChem BioAssay by Broad Institute.
This is a sample that favours compounds with a hit; in the whole collection about 3.3% have one here.
Statin myotox sup: suppressors of simvastatin-induced myotoxicity in C2C12 myotubes | ATP luminescence, 48 h; scaled: DMSO 0, geranylgeraniol control 100 | rescue of ATP level, % at 7.49 µM | 0.78% of 330,000 active | AID 602340;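 active = mean ATP rescue above about 67%, or every replicate alone reaching that limit, limit read from the data, passing the limit was not always enough; inconclusive = no clear call, values can overlap the other calls; inactive = mean under the limit and some replicate under it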;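 note: myotubes were challenged with 10 µM simvastatin during compound exposure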
DENV2 CPE: inhibitors of DENV2 cytopathic effect; 1.7% of 350,000 active; CPE inhibition, % at 9.99 µM; AID 651640; DENV2-infected cells, cytopathic effect rescue, plate reader; in the data active = CPE inhibition above about 20%, passing the limit was not always enough; inconclusive = no clear call, values can overlap the other calls; tested in BHK-21 cells;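 note: 0% = median of neutral control wells and 100% = median of positive control wells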
FGF22 binding: shifts melting point of recombinant human FGF22. Q9HCT0. recombinant FGF22 thermal shift, SYPRO orange fluorescence; percent of sucrose octasulfate shift, DMSO zero. activity (Tm shift, normalised), % at 9.99 µM. 1.5% of 340,000 active;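 active = mean Tm shift, scaled 0 neutral to 100 positive control, at about 1.3% or above, every replicate too, limit read from the data; inconclusive = no clear call, values can overlap the other calls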
Target sequence (Q9HCT0 whole entry, looked up): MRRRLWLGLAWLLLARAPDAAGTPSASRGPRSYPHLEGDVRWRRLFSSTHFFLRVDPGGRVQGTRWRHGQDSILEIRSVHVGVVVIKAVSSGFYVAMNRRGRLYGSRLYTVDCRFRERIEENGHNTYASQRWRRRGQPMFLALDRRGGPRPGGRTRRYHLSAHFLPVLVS
E-sel inducer: induces E-selectin expression in human endothelial cells | activation, % at 7.58 µM | AID 686992 | HUVEC E-selectin immunofluorescence imaging; normalized: neutral wells 0, TNF-alpha wells 100 | 0.37% of 260,000 active;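 active = mean E-selectin-positive cell signal at least 10% of the positive control, reached in at least 60% of replicates, without over 20% cell loss; inconclusive = no rule given, readout overlaps actives, possibly toxicity-flagged; inactive = the rest, including those meeting only one limit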
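Assay system: HUVEC primary endothelial cells. Input: 3,000 HUVEC seeded per well. Doses: one compound dose added by pin transfer. Read-out basis: % PE-positive cells. Benchmarks: TNF-alpha high, DMSO low. Detection: immunofluorescence imaging. Buffer or medium: EGM-2, gelatin.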
Xi reactivation: activators of X-chromosome reactivation in mouse fibroblasts. XiGFP mouse fibroblasts, % GFP-positive cells imaging, 3 d; cells co-treated with 5-aza-dC sensitizer; scaled so ellipticine positive control = 100%. activation, % at 7.58 µM. 0.055% of 360,000 active;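 active = mean normalized replicate activation at least 10% and every replicate at or above 10%; inconclusive = only one of the two criteria met; inactive = mean below 10% and not all replicates reach 10%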;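 note: 0% = median of on-plate neutral control wells and 100% = ellipticine 6 µM median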
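Material: XiGFP fibroblasts, SV40-immortalized; Buffer or medium: DMEM containing 5-aza-dC; Compound dosing: single point; Times: 3 days compound exposure.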
PglD DTNB: blocks C. jejuni PglD acetyltransferase activity; inhibition, % at 12.5 µM; 0.098% of 360,000 active; purified PglD enzyme, DTNB colorimetric CoA detection; in the data active = inhibition above about 16%, passing the limit was not always enough; inconclusive = no clear call, values can overlap the other calls
* = called active by the depositor; u = inconclusive; x = no result given; ! = a repeat was not active.

SMILES	Statin myotox sup	DENV2 CPE	FGF22 binding	E-sel inducer	Xi reactivation	PglD DTNB
Cc1noc(C)c1NC(=O)N(C)C[C@H]1OCCCC[C@@H](C)Oc2ccc(NC(=O)Cc3ccccc3)cc2C(=O)N([C@H](C)CO)C[C@H]1C	x	-0.8	0.5	0.0	-1.1	-1.5
Cc1cc(NC(=S)NC(=O)c2ccco2)c2ccccc2n1	x	10.4	43.0*	1.5	0.3	x
Cc1noc(C)c1NC(=O)Nc1cccc2c1O[C@H](CN(C)C(=O)Nc1cccc3ccccc13)[C@@H](C)CN([C@@H](C)CO)C2=O	15.2	7.8	-0.2	0.0	0.0	-0.4
CC(C)[C@H](NC(=O)CC1CCCC1)C(=O)N1CCC[C@H]1C(=O)NCCc1ccccc1Cl	x	5.4	0.1	-0.3	0.2	x
C[C@@H]1CCCCO[C@@H](CN(C)S(=O)(=O)c2cn(C)cn2)[C@H](C)CN([C@@H](C)CO)C(=O)c2cc(N(C)C)ccc2O1	20.7	52.9*	-0.5	2.7	0.1	1.9
COc1cccc(C(=O)Nc2nc(-c3ccc(S(=O)(=O)N4CCOCC4)cc3)cs2)c1	-19.1	x	x	x	x	1.8
CCOc1cc(CNCc2ccncc2)cc(Br)c1OCc1ccccc1F	112.5*	x	x	x	x	-1.3
COC(=O)c1cc(OC)c(OC)cc1NC(=S)Nc1cccc(C(C)=O)c1	x	x	x	x	0.0	-3.9
Cc1ccc(NC2=NCC(=O)N2C2CCCC2)cc1	x	x	43.2*	-0.2	0.1	x
CCOc1cccc(CNc2ccc(O)cc2)c1OCc1ccccc1Cl	108.0*	x	x	x	x	1.9
CCCCn1c(N)c(Sc2ccc(C)cc2)c(=O)[nH]c1=O	-0.2	x	x	x	x	0.3
CCOc1ccc(C(=O)N2CCN(c3cnn(-c4ccccc4)c(=O)c3Cl)CC2)cc1	x	0.7	44.0*	x	0.0	x
CN(C)CC(=O)N[C@@H]1CC[C@@H](CCn2cc(C3CCCCC3)nn2)O[C@H]1CO	-2.1	24.1*	-0.4	-0.4	-0.4	-0.3
CCCC#Cc1cnc2c(c1)C(=O)N([C@H](C)CO)C[C@@H](C)[C@@H](CN(C)C(=O)NC1CCCC1)O2	2.8	45.3*	-0.1	1.0	-0.7	3.5
O=C(CSc1ccccc1)Nc1nccs1	x	-1.6	-0.2	-7.3	0.0	x
COCC(=O)Nc1ccc2c(c1)C(=O)N(C)C[C@@H](OC)[C@@H](C)CN(Cc1ccccc1OC)[C@@H](C)CO2	-9.3	-1.9	-0.3	-0.2	0.1	1.5
C[C@H](CO)N1C[C@H](C)[C@H](CN(C)C(=O)Nc2ccc(C(F)(F)F)cc2)Oc2c(NC(=O)c3ccc(-c4nccs4)cc3)cccc2C1=O	5.4	7.0	0.3	0.3	0.1	-1.3
CSc1nc2c(cnn2-c2ccc(C)c(C)c2)c(=O)[nH]1	-4.3	-5.9	-0.2	48.3*	0.2	-4.4
COC(=O)c1cc(S(=O)(=O)NCC2CCN(CCc3cccs3)CC2)c[nH]1	-6.8	-3.9	-0.1	226.3*	0.2	x
O=S(=O)(c1cccs1)N1CCCCN2[C@H](CO)[C@H](c3ccc(Br)cc3)[C@H]2C1	-20.1	37.7*	-0.3	-0.3	0.0	-2.8
CN1C(=O)c2cc(NC(=O)C3CCOCC3)ccc2OC[C@@H]2O[C@@H](CC(=O)NCc3ccc4c(c3)OCO4)CC[C@H]21	-18.3	-6.4	0.0	0.0	0.0	-0.9
CC=Cc1ccc2n(c1=O)C[C@@H]1[C@@H](CO)[C@H](C(=O)N3CCC(Cc4ccccc4)CC3)N(C)[C@H]21 (mixture of isomers)	-11.4	-2.0	0.2	-0.3	0.2	12.5
O=C(c1cnccn1)N1CC(=O)N2[C@@H](CO)[C@H](c3ccc(C#CCC4CCCC4)cc3)[C@@H]2C1	x	-0.8	x	-0.5	-0.1	x
Cc1ccc(F)cc1S(=O)(=O)N[C@@H]1CCN(Cc2cccc3[nH]ccc23)C1	x	-1.9	1.1	x	x	3.6
C[C@@H]1CN([C@@H](C)CO)C(=O)c2cc(NS(=O)(=O)c3ccc(F)cc3)ccc2O[C@@H]1CN(C)S(=O)(=O)c1cccs1	3.9	28.0*	-0.6	-3.3	-0.5	4.1
CCN(CC(=O)Nc1ccc(NC(C)=O)cc1)C(=O)C(c1ccccc1)c1ccccc1	x	7.7	43.5*	x	0.0	x
